Laboratory results reported in ChEMBL document CHEMBL1142164, “Activities of naphthylisoquinoline alkaloids and synthetic analogs against Leishmania major” (Antimicrob Agents Chemother, 2007).

Key:
Mus musculus [1] = organism: Mus musculus; assay: Cytotoxicity against J774.1 macrophages after 48 hrs; details: J774.1, 48 h
How it was run: (§1)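 J774.1 cells, BALB/c peritoneal exudate cells (erythrocytes lysed in 10 mM NH4Cl), or BMDC (day-10 nonadherent cells from GM-CSF 200 U/ml cultures) were plated at 2 × 10^6 cells/ml in complete RPMI without phenol red. Cells were exposed to increasing concentrations for 24 h at 37°C in 5% CO2, then Alamar Blue was added. IC50 was taken by linear interpolation from the 48 h OD. Duplicate wells, at least two experiments.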

Leishmania major = assay: Cytotoxicity against cloned virulent Leishmania major promastigotes MHOM/IL/81/FE/BN1 after 48 hrs; format: organism-based
How it was run: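 L. major promastigotes grown on blood agar at 26°C, 5% CO2, then washed in PBS and suspended at 1 × 10^8 cells/ml in complete Click RPMI 1640 (10% FCS, glutamine, HEPES pH 7.2, antibiotics, 2-mercaptoethanol), no phenol red. Exposed to increasing compound concentrations 24 h at 26°C, then Alamar Blue added. OD read 540/630 nm; 48 h OD versus untreated (100% growth) gave IC50 by linear interpolation. Duplicate wells, ≥2 experiments; DMSO ≤1% final.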

[2] = Cytotoxicity index, IC50 for J774.1 macrophages over IC50 for Leishmania major promastigotes; details: mouse; for selectivity ratio: J774.1 macrophages, read-out: Ratio IC50
How it was run: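 Index is J774.1 IC50 divided by promastigote IC50, with both assays run in parallel. Promastigotes were incubated 24 h at 26°C with rising concentrations, and J774.1 cells 24 h at 37°C. Alamar Blue was then added. OD at 540/630 nm was read, and IC50 was interpolated linearly from the 48 h readings, with drug-free wells set as 100% growth.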

Mus musculus [3] = organism: Mus musculus; assay: Cytotoxicity against BALB/c mouse peritoneal macrophages by Alamar blue method; format: functional; how it was run: as §1
[4] = Cytotoxicity against BALB/c mouse bone-marrow derived dendritic cells by Alamar blue method; format: cell-based; details: Dendritic cell; how it was run: as §1
NIH3T3 = assay: Cytotoxicity against mouse embryo NIH3T3 cells by Alamar blue method; format: cell-based
How it was run: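 NIH 3T3 fibroblasts were grown on gelatin and suspended at 2 × 10^6 cells/ml in DMEM. They were exposed to rising compound concentrations for 24 h at 37°C in 5% CO2, then Alamar Blue was added. IC50 was derived by linear interpolation of the 48 h OD. Duplicate wells per concentration; at least two experiments.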

| Structure (SMILES) | IC50 (Mus musculus [1]) | IC50 (Leishmania major) | selectivity ratio [2] | IC50 (Mus musculus [3]) | IC50 [4] | IC50 (NIH3T3) | Ratio IC50 [2] |
| --- | --- | --- | --- | --- | --- | --- | --- |
| COc1cc(OC)c(-c2ccc(OC)c3c(OC)cc(C)cc23)c2c1C(C)=N[C@@H](C)C2 [ANCISTROEALAINE A] | > 100 µM | > 100 µM |  |  |  |  |  |
| COc1c2c(cc(O)c1-c1c(C)cc3cccc(OC)c3c1O)C[C@H](C)N=C2C [ANCISTROHEYNINE B] | 29.9 µM | 33 µM | < 1 |  |  |  |  |
| COc1ccc(-c2ccc3cc(C)nc(C)c3c2O)c2cc(C)cc(OC)c12 [DIONCOPHYLLEINE D] | > 100 µM | > 100 µM |  |  |  |  |  |
| COc1cc(C)c(-c2ccc3cc(C)nc(C)c3c2O)c2cccc(O)c12 [ENT-DIONCOPHYLLEINE A] |  | 32.3 µM |  |  |  |  |  |
| COc1cc2c(c(OC)c1)C(C)=[N+](c1ccc3cc(C)cc(OC)c3c1O)[C@@H](C)C2 [ANCISTROCLADINIUM B] | 11.2 µM | 1.24 µM | 9.04 | 16.9 µM | 20.1 µM | 10.6 µM |  |
| COc1cc2c(c(OC)c1-c1c(C)cc3cccc(OC)c3c1O)C(C)=N[C@@H](C)C2 [ANCISTROCLADIDINE] | > 100 µM | > 100 µM |  |  |  |  |  |
| COc1cccc2c(-c3ccc4c(c3O)[C@@H](C)N[C@H](C)C4)c(C)cc(OC)c12 [DIONCOPHYLLINE A] |  | 47 µM |  |  |  |  |  |
| COc1cc(OC)c2c(C)[n+](-c3ccccc3)c(C)cc2c1.[O-][Cl+3]([O-])([O-])[O-] | 39.2 µM | 26.6 µM | 1.47 |  |  |  |  |
| COc1cc(CO)c(-c2ccc3c(c2O)[C@@H](C)N[C@H](C)C3)c2cccc(O)c12 [DIONCOPELTINE A] | > 100 µM | > 100 µM |  |  |  |  |  |
| COc1cc(C)c(-c2ccc(O)c3c2C[C@@H](C)N[C@@H]3C)c2cccc(O)c12 [DIONCOPHYLLINE C] | 32.8 µM | 36.5 µM | < 1 |  |  |  |  |
| COc1cc2c(c(OC)c1)C(C)=[N+](c1ccc(OC)c3c(OC)cc(C)cc13)[C@@H](C)C2 [ANCISANCISTROCLADINIUM A] | 31.8 µM | 4.9 µM | 6.48 | 41.7 µM | 36 µM |  |  |
| COc1cc(OC)c2c(C)[n+](-c3ccccc3)c(C)cc2c1.[Cl-] | 43.7 µM | 47 µM |  |  |  |  | < 1 |
| COc1cc(OC)c2c(C)[n+](-c3cccc4ccccc34)c(C)cc2c1.[O-][Cl+3]([O-])([O-])[O-] | 10.2 µM | 2.91 µM | 3.48 | 15.5 µM | 27.4 µM | 15 µM |  |
